Laboratory results published in ChEMBL document CHEMBL1154124, “Vascular effects of different lipophilic components of "Danshen", a traditional Chinese medicine, in the isolated porcine coronary artery” (2008).
Calls of active or inactive are those of the source. The rule behind the calls is not given here.

Assays:
Conditions in all cases: Sus scrofa
Artery [1] = test: Vasorelaxant activity in pig endothelium-intact coronary artery assessed as inhibition of U46619-induced contraction; format: functional
Outline: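 Endothelium-intact porcine coronary rings at 2 g resting tension in Krebs-Henseleit, 37 °C, gassed with 95% O2/5% CO2. Rings were discarded if the mean KCl 30 mM contraction was under 4 g or bradykinin relaxation under 40%. PVP K30-complexed sample was given for 30 min. Cumulative U46619 was then added (0.1 nM to 1 µM). ED50 and Emax use % of the mean KCl 30 mM contraction; n = 8, separate hearts.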

Artery [2] = test: Vasorelaxant activity in pig endothelium-intact coronary artery assessed as inhibition of U46619-induced contraction at 50 ug/ml; format: functional, tissue-based
Outline: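 Porcine coronary rings with endothelium in Krebs-Henseleit solution at 37 °C, gassed with 95% O2/5% CO2, held at 2 g resting tension and equilibrated 100 min. Each ring was contracted twice with KCl 30 mM and relaxed with bradykinin 1 µM. Test material as a PVP complex was given for 30 min, then cumulative U46619 0.1 nM–1 µM. Contraction was expressed as % of the mean KCl response, giving ED50 and Emax; n=8.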

Artery [3] = test: Vasorelaxant activity in pig endothelium-denuded coronary artery assessed as inhibition of 5-hydroxytryptamine-induced contraction at 15 ug/ml; format: functional, tissue-based
Outline: (§1)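 Endothelium-removed porcine coronary rings at 2 g resting tension in Krebs-Henseleit, 37 °C, 95% O2/5% CO2. Each ring was primed twice with KCl 30 mM and relaxed with bradykinin 1 µM. Test material, as a PVP K30 complex, was given for 30 min. Stepwise contractions were then made with 5-HT (10 nM to 10 µM), U46619 (0.1 nM to 1 µM) or KCl (10-70 mM). Tension is % of the mean of the two KCl 30 mM contractions; n = 7-11.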

Artery [4] = test: Vasorelaxant activity in pig endothelium-denuded coronary artery assessed as inhibition of potassium chloride-induced contraction at 50 ug/ml; format: functional, tissue-based; outline: as §1
Artery [5] = test: Vasorelaxant activity in pig endothelium-denuded coronary artery assessed as inhibition of U46619-induced contraction at 15 ug/ml; format: functional, tissue-based; outline: as §1
Artery [6] = test: Vasorelaxant activity in pig endothelium-intact coronary artery assessed as reversible inhibition of U46619-induced contraction at 1 uM; format: functional, tissue-based

| Structure (SMILES) | Emax (Artery [1]) [%] | Activity (Artery [2]) | Activity (Artery [3]) | Activity (Artery [4]) | Activity (Artery [5]) | Activity (Artery [6]) |
| --- | --- | --- | --- | --- | --- | --- |
| Cc1coc2c1C(=O)C(=O)c1c-2ccc2c1CCCC2(C)C [TANSHINONE IIA] | 92.9 | Active | – | – | – | – |
| CC1(C)CCCc2c1ccc1c2C(=O)C(=O)c2c(CO)coc2-1 [PRZEWAQUINONE A] | 29.2 | – | Active | Active | Active | Active |
| C[C@H]1COC2=C1C(=O)C(=O)c1c2ccc2c1CCCC2(C)C [CRYPTOTANSHINONE] | 64.9 | Active | – | – | – | – |
